Consider 4 compounds from ChEMBL document CHEMBL3045646, “Synthesis and antityrosinase activities of alkyl 3,4-dihydroxybenzoates” (J Agric Food Chem, 2011).

The target of assay [1] is T1, Tyrosinase (Agaricus bisporus) (UniProt O42713).
T1 sequence (whole entry): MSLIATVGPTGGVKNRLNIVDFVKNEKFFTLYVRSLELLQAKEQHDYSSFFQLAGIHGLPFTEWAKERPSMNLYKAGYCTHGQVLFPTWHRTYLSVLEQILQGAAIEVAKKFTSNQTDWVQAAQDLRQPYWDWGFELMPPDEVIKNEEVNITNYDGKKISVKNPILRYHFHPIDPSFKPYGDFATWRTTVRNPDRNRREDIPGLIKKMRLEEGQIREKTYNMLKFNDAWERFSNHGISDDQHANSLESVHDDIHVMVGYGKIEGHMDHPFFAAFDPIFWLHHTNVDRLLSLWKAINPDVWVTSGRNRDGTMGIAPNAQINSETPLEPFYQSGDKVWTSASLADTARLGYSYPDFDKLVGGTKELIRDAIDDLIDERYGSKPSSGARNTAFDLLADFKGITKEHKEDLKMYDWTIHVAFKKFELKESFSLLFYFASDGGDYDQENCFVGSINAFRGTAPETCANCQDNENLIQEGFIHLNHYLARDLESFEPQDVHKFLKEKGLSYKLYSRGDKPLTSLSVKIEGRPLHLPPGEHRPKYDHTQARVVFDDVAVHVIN
The experiment in a line: Uncompetitive inhibition of Agaricus bisporus (mushroom) tyrosinase assessed as […] in Km and Vm without change in Km/Vm using L-DOPA as substrate by Line-weaver burk plot analysis. The method in brief:
(§1)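 L-DOPA oxidation by mushroom tyrosinase at 30 °C, pH 6.8, with inhibitor at 0, 50, 100, 150 and 200 μM, read at 475 nm. Inhibition type came from Lineweaver–Burk plots (1/v vs 1/[S]). K_IS came from a secondary plot of 1/V_m (or apparent K_m/V_m) against inhibitor concentration.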

Assay [2] deals with T2, Tyrosinase (Agaricus bisporus, UniProt O42713).
T2 sequence (O42713 whole entry): T1 sequence (whole entry)
The experiment in a line: Inhibition of Agaricus bisporus (mushroom) tyrosinase-catalyzed oxidation of L-DOPA substrate by spectrophotometric analysis. The procedure, abridged:
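Diphenolase activity of mushroom tyrosinase (6.67 μg/mL final) with 0.5 mM L-DOPA in 50 mM sodium phosphate pH 6.8, 30 °C. Inhibitors added from DMSO, 3.3% DMSO final; DMSO-only controls. Rate from slope of linear A475 progress curve. IC50 = concentration giving 50% activity loss.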

Assay [3] has as its target T2, Tyrosinase. The experiment in a line: Inhibition of Agaricus bisporus (mushroom) tyrosinase using L-DOPA as substrate by secondary plot analysis. The method in brief: as §1
For assay [4], the target named is T1, Tyrosinase (Agaricus bisporus). The experiment in a line: Reversible inhibition of Agaricus bisporus (mushroom) tyrosinase assessed as remaining enzyme activity using L-DOPA as substrate by spectrophotometric analysis. The procedure, abridged:
(§2)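 Reversibility tested with L-DOPA as substrate in pH 6.8 phosphate buffer at 30 °C, with A475 read-out. Remaining activity was plotted against enzyme concentration at several inhibitor levels, with inhibitor series of 0–200, 0–100 or 0–80 μM. Lines through the origin were taken as reversible, and parallel lines not through the origin as irreversible.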

Assay [5] relates to Plutella xylostella. The experiment in a line: Insecticidal activity against second-instar larval stage of Plutella xylostella (diamondback moth) assessed as inhibition of insect development and molting at 40 mg/ml after 3 days (reference value: 0.95 cm). The format is functional. The method in brief: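 Compound dissolved in acetone, diluted (2.5–40 mg/mL) and spread over feed surface. Larvae kept at 27 ± 2 °C, 70% humidity, 14:10 h light:dark photoperiod. Larval body length recorded after 3 days.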

Assay [6] concerns the target T1, Tyrosinase (Agaricus bisporus). The experiment in a line: Uncompetitive inhibition of Agaricus bisporus (mushroom) tyrosinase assessed as […] in Km and Vm without change in Km/Vm using L-DOPA as substrate at 50 uM by Line-weaver burk plot analysis. The procedure, abridged:
as §1

Assay [7] concerns Plutella xylostella. The experiment in a line: Downregulation of tyrosinase inactive precursor, PxPPO gene expression in newly molted second-instar larval stage of Plutella xylostella (diamondback moth) at 2.5 to 40 mg/ml after 72 hr by real-time quantitative PCR analysis. It is filed as functional, organism-based. The procedure, abridged:
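Compound in acetone, diluted to 2.5, 5, 20 and 40 mg/mL and spread on feed surface in wells. Larvae reared at 27 ± 2 °C, 70% humidity, 14:10 h light:dark. Whole-body PxPPO2 transcripts measured 72 h after treatment by real-time qPCR (95 °C 10 s; 45 cycles of 95 °C 5 s / 60 °C 20 s), with melting-curve check, normalized to GAPDH.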

Assay [8] concerns the target T1, Tyrosinase (Agaricus bisporus). The experiment in a line: Irreversible inhibition of Agaricus bisporus (mushroom) tyrosinase assessed as remaining enzyme activity using L-DOPA as substrate by spectrophotometric analysis. The procedure, abridged: as §2
Assay [9] has the same target. The experiment in a line: Irreversible inhibition of Agaricus bisporus (mushroom) tyrosinase assessed as remaining enzyme activity at >75 uM using L-DOPA as substrate by spectrophotometric analysis. The method in brief:
as §2

Assay [10] has the same target. The experiment in a line: Reversible inhibition of Agaricus bisporus (mushroom) tyrosinase assessed as remaining enzyme activity at <50 uM using L-DOPA as substrate by spectrophotometric analysis. The procedure, abridged:
as §2

Activity calls are given as the source filed them. No cut-off for these calls is given here.

Turning to `CCCCCCCOC(=O)c1ccc(O)c(O)c1` [HEPTYL 3,4-DIHYDROXYBENZOATE], the inhibition result in assay [1] and in [4] was “Active” each time. The compound also registered an IC50 against Tyrosinase [2] of 316 µM. The compound also gave an inhibition constant (Ki) on Tyrosinase [3] of 135 µM.

As to `CCCCCCOC(=O)c1ccc(O)c(O)c1` [HEXYL 3,4-DIHYDROXYBENZOATE], in the assay with Plutella xylostella [5], the Activity is 0.3 cm. For the same compound, at Tyrosinase [2], the IC50 was determined as 910 µM. At Tyrosinase [3], the Ki was 389 µM. Moreover, the inhibition entry (in [6]; in [4]; with Plutella xylostella [7]) was “Active” in each case.

In the case of `CCCCCCCCCOC(=O)c1ccc(O)c(O)c1` [NONYL 3,4-DIHYDROXYBENZOATE], the inhibition result in [8] is “Active”. Also, 81 µM corresponded to half-maximal inhibition on Tyrosinase [2] (IC50).

`CCCCCCCCOC(=O)c1ccc(O)c(O)c1` [OCTYL 3,4-DIHYDROXYBENZOATE] gave an IC50 on Tyrosinase [2] of 129 µM. For the same compound, the inhibition result in [9], in assay [6] and in [10] was “Active” throughout.
